Bioassay records: PubChem, several laboratories
Shown are actives, neighbours in structure and some others; about 11% of the full set was active somewhere.
D1 mod – D1 dopamine receptor (human) allosteric modulation. HEK293 D1, CRE-luciferase, dopamine EC30 potentiation; actives deviate in either direction. AID 641. 58,000 compounds, 5.9% hits. B-score at 10 µM;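 active means luminescence count or its row- and column-corrected plate score outside the 99.7% band of the plate's sample wells, on either side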
S1P1 ag pot – S1P1 (human) agonism or agonism potentiation; P21453; S1P1 CRE-bla cells, forskolin, beta-lactamase FRET, potentiator mode; S1P1 agonist co-added at EC20, 2 nM; 100% = saturating reference agonist, 0% = basal; activation, % at 9.5 µM; 56,000 compounds, 0.57% hits; AID 449;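 active means activation above a cutoff set at the mean activation of all tested compounds plus 3 SD, cut at about 54% in these data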;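 further: forskolin at 4 µM as EC80 and the EC20 agonist is SEW2871; 100% = SEW2871 at its EC100 plus forskolin at EC80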
Target sequence (P21453 whole entry, looked up): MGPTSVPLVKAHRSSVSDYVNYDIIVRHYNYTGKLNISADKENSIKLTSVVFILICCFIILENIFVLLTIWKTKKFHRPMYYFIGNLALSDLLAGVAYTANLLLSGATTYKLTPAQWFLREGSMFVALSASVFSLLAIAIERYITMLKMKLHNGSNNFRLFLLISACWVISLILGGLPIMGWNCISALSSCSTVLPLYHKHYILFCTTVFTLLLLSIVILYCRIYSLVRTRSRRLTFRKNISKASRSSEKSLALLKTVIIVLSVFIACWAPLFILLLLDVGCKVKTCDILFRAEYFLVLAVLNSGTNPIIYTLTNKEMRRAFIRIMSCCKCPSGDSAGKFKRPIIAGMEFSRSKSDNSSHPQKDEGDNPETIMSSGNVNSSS
TNAP act mid DEA – human TNAP activation, intermediate phosphate acceptor; 64,000 tested, under 10 active; activation factor at 20 µM; purified TNAP, CDP-star luminescence, 100 mM DEA, 30 min; active compounds read high; scale: 0 levamisole-inhibited, 1 vehicle-only enzyme;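 active means activation factor of at least 2 at 20 µM, relative to controls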
M1 ag – agonists of M1 muscarinic receptor | CHO-M1 cells, Fluo-4 calcium fluorescence, agonist mode; active compounds read high | B-score at 10 µM | 64,000 compounds, 3% hits | AID 626;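 active means fluorescence rise, raw or as B-score row- and column-corrected plate score, outside the 99.7% band of its plate's samples, either direction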
S1P3 ag – agonists of human S1P3 receptor. Q99500. S1P3 NFAT-BLA reporter cells, agonism, FRET ratio; relative to 1 µM S1P, basal subtracted. activation, % at 4.5 µM. 60,000 compounds, 0.1% hits. AID 373;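 active means activation above the screen-wide mean plus 3 SD, cut at about 4.5% in these data, passing the limit was not always enough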
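Assay system: CHO cells stably expressing human S1P3, Gα16 and NFAT-β-lactamase reporter. Timing: overnight plating, 4 h compound 37 °C, 2 h substrate RT. Signal: β-lactamase FRET emission ratio 460/535 nm. Measure: percent activation versus median 1 µM S1P response, basal-subtracted, per plate. Repeats: primary screen single test, confirmation screen in triplicate.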
M1 antag – antagonists of rat M1 muscarinic receptor; P08482; CHO-M1 cells, Fluo-4 calcium, ACh EC80 antagonist mode; active compounds read low; B-score at 10 µM; 64,000 compounds, 3.4% hits; AID 628;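 active means calcium fluorescence response, raw or row-and-column corrected B-score, differing from the plate sample mean either way at a set confidence level, mostly lower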
M1 ag confirm – rat M1 muscarinic agonism, confirmation; shares compounds with M1 ag; CHO-M1 cells, Fluo-4 calcium fluorescence, agonist mode; actives lie on both sides; fluorescence change (max-min) at 10 µM; 1,700 compounds, 19% hits;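 active means fluorescence change differs from the solvent-only DMSO control mean at a set confidence level in both duplicate runs; inconclusive means differs from solvent-only control mean in just one of two runs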;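 further: an EC20 dose of acetylcholine follows compound addition during the same imaging run; raw fluorescence intensity difference in instrument units with no normalization to controls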
M4 agonist ctr – activates rat M4 receptor in counter-screen for M1 agonists. CHO M4/Gqi5 cells, Fluo-4 calcium fluorescence, agonist mode; actives lie on both sides. shares compounds with M1 ag. 1,700 compounds, 9% hits. fluorescence change (max-min) at 10 µM;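 active means fluorescence change differing from the plate's solvent-only control wells at 99.7% confidence in both duplicates, whether higher or lower; inconclusive means differs from solvent controls in only one of two duplicates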
Numbers without * were called inactive; ? = inconclusive; . = no result shown.

SMILES	D1 mod	S1P1 ag pot	TNAP act mid DEA	M1 ag	S1P3 ag	M1 antag	M1 ag confirm	M4 agonist ctr
N#C/C(=C\c1ccc(O)c(O)c1)S(=O)(=O)c1ccccc1	0.041	-2	0.6	22*	-1	0.52	33	15
COc1ccc(Br)cc1C1SCCN1S(C)(=O)=O (stereo not given)	-2	16	0.9	1.4	0	1	.	.
O=C(Cn1c(=O)n(-c2ccccc2)c(=O)n1CC(=O)N1CCCCC1)N1CCCCC1	-0.0045	-2	0.9	-0.68	0	1	.	.
COc1ccc(C2C3=C(CC(C)(C)CC3=O)Nc3c2c(=O)[nH]c(=O)n3Cc2ccccc2)cc1 (stereo not given)	-1.7	5	1.5	2.7*	-1	0.24	7.1	-35
CCOc1ccc(C2=[N+]([O-])C(C)(C)N(O)C2(C)C)cc1	-0.2	-7	0.9	3.6*	0	2.7*	-20	?
Cc1ccccc1Nc1cc2ccccc2c(=O)[nH]1	0.88	-35	1	17*	0	1.6	64*	44
Cc1cc(-c2ccccc2)n(-c2ccc(C(=O)N3CCN(c4ncccn4)CC3)cc2)n1	.	-17	0.9	9.2*	0	-1	?	?
O=C(NCc1ccncc1)C12CC3CC(CC(C3)C1)C2	0.95	11	0.9	-0.11	0	0.66	.	.
Cc1cc(-c2cc(-c3ccc(Cl)cc3)nc(N)c2C#N)co1	.	-87	0.9	-0.28	8	-0.88	.	.
O=C(CSc1nc2[nH]ncc2c(=O)n1-c1ccccc1Br)NCc1ccco1	0.67	-6	0.9	-0.52	0	0.044	.	.
Cn1c(=O)c2c(SCC(=O)N3CCCc4ccccc43)nc(C3CC3)nc2n(C)c1=O	-0.77	12	0.8	3.8*	-2	-2.6*	-28*	?
Cc1cc(=O)oc2ccc(OC(=O)c3cccc(S(=O)(=O)N4CCOCC4)c3)cc12	-0.4	.	1	4.8*	0	-0.6	?	-38
Cc1cnc(-c2nnc(N(C)C(=O)C3CCCO3)s2)cn1 (stereo not given)	-0.33	3	0.9	-1.7*	0	-0.23	-23	-25
O=C(c1ccccc1F)N1CCN(Cc2cccc(Cl)c2)CC1	-0.68	3	1	-1.9	-1	-0.42	.	.
O=C(Nc1cccnc1)C(Cc1ccccc1)n1cccc1 (stereo not given)	0.016	-1	0.9	-0.77	1	-0.74	.	.
COc1[nH]c(/N=C/c2ccccc2)c(C#N)c1C#N	-1.1	3	0.9	10*	0	-0.39	?	39
Cn1c(C(=O)N2CCCC(C(=O)NCCCc3ccccc3)C2)cc2sccc21 (stereo not given)	0.041	-1	0.9	-0.42	-1	-2.3	.	.
Cc1noc(C)c1CSc1ccccc1C(=O)Nc1nccs1	0.63	7	1	0.34	1	0.25	.	.
O=C(C1CCCN(S(=O)(=O)c2cccc3cccnc23)C1)N1CCN(c2ccc(F)cc2)CC1 (stereo not given)	-2.3*	12	0.9	2.7*	-1	0.15	?	?
COc1ccccc1-c1nnc(SCC(=O)Nc2c(Cl)cccc2Cl)o1	-0.35	-25	1	0.0072	3	-0.58	.	.
CC(=O)Nc1ccccc1OCC(=O)c1cc(C)n(Cc2cccs2)c1C	.	110*	0.9	3.1*	-2	-2.4	22	-33
CCOC(=O)N1CCN(CC(O)COc2ccccc2C(C)CC)CC1 (stereo not given)	-0.079	-25	0.9	-0.48	0	-0.35	.	.
CC(=O)NC1(C2CCCCC2=O)CCCCC1 (stereo not given)	-0.083	8	1	3.6*	-1	1.2	-4	-46
CCCCCn1c(=O)[nH]c2cc(C(=O)NCCCN3CCCCC3)ccc2c1=O	-1	.	0.9	-0.85	.	-0.61	.	.
CCn1c(C)nc2cc(S(=O)(=O)C(F)(F)C(F)C(F)(F)F)ccc21 (stereo not given)	-0.8	42	0.9	4.7*	-2	-1.9	-7.4	?
